Test results taken from PubChem BioAssay.
Inconclusive results are not listed. Activity calls are given as the source filed them.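 Rule for the calls, unless noted: active = viability at or below 27.92% in each of two runs, the all-compound median minus 4 SD; inconclusive = no clear call, values can overlap the other calls; inactive = the rest.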

How the values were obtained:
[1] = S. cerevisiae growth inhibition in permissive medium (OD615), pilot counter-assay for S. cerevisiae lifespan shortening project, permissive growth control (AID 705;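 active = growth inhibition above 25% in both replicates, a cutoff set 3 SD above the mean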); settings: OD615, 24 h, at 10 µM, active compounds read high
Summary of the method: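 System: S. cerevisiae with engineered DeaD lifespan system. Medium: SC raffinose/galactose permissive medium. Doses: single compound dose of 10 µM, 0.25% DMSO final. Schedule: 24 h exposure, 30 °C. Measured by: OD615 turbidity read. Read-out: growth inhibition.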

[2] = S. cerevisiae growth inhibition in restrictive medium, OD615, pilot screen, restrictive growth control, yeast lifespan reduction project (AID 706;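 active = growth inhibition above a set limit, 3 SD over mean compound inhibition, in both replicates, cut at about 43% in these data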;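 note: modified DeaD lifespan yeast strain shifted to restrictive glucose medium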); settings: OD615, 48 h, at 10 µM, active compounds read high
Summary of the method: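 Assay system – genetically modified Saccharomyces cerevisiae, DeaD replicative lifespan assay strain · Medium – CSMM-D glucose medium · Doses – 10 µM compound, 0.25% DMSO · Times – 4 h pre-incubation, 48 h exposure at 30 °C · Signal – optical density at 615 nm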

[3] = doxorubicin toxicity protection in MRP-1 cells – H69AR cells, CellTiter-Glo, duplicate, MRP-1 activator project, pilot screen (AID 807;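 active = viability increase at or above a cutoff of the median across tested compounds plus 3 SD, cut at about 8.5% in these data, passing the limit was not always enough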;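 note: compound pretreatment 18-22 h then 72 h combined with doxorubicin; 0% = doxorubicin alone and 100% = vehicle without doxorubicin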); settings: H69AR viability with doxorubicin, CellTiter-Glo luminescence; at 10 µM; active compounds read high
[4] = viability of HCT116 without oncogenic beta-catenin – human colon tumor cells, pilot screen (AID 823;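 active = cell viability at or below a set limit in both duplicate runs, the limit being the all-compound median minus 4 SD, cut at about 23% in these data, passing the limit was not always enough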;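 note: 0% = wells killed by 20 µM Hyamine and 100% = untreated DMSO cell wells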); settings: HCT116 beta-catenin knockout viability, CellTiter-Glo, 60 h; at 10 µM; active compounds read low
[5] = viability of PTEN-null HCT116 cells – cell-based, HCT116 clonal line, CellTiter-Glo, pilot screen (AID 824); settings: HCT116 PTEN-deleted viability, 60 h, at 10 µM, active compounds read low;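 note: 0% = 20 µM Hyamine control and 100% = vehicle cell control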
[6] = RAM pathway blockade in budding yeast – dse1pr::URA3 reporter, 5-FOA selection, pilot screen (AID 869;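 active = inhibition over a set limit, the all-compound mean plus 3 SD, in both replicate runs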;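 note: 0% = DMSO wells with no growth and 100% = 10 µM 1-NA-PP1 with full growth; RAM network block rescues cells from 5-FOA so hits raise OD615 growth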); settings: S. cerevisiae dse1pr::URA3 5-FOA growth, OD615, 2 d; at 10 µM; active compounds read high; strain carries analog-sensitive mutant Cbk1 kinase
[7] = RAM signaling pathway blockade in yeast – S. cerevisiae, Pdr1DBD-CYC8 efflux-inhibited sensitized strain, primary screen (AID 1298;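 active = RAM network inhibition above 8.4% in each of two replicates, 3 SD over the compound average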;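 note: 0% = DMSO untreated cells without growth and 100% = 10 µM 1-NA-PP1 full growth; higher means more yeast growth rescued from 5-FOA killing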); settings: S. cerevisiae cbk1-as DSE1-URA3 strain, 5-FOA growth OD615, 2 d; at 50 µM; active compounds read high

O=C(CC1Oc2ccccc2NC1=O)NCc1ccccc1 (configuration not stated)
inactive: growth inhibition [1] 0.945% | growth inhibition [2] -4.32% | viability increase [3] -0.93% | viability [4] 105% | viability [5] 100% | inhibition [6] 3.42% | RAM network inhibition [7] 4.73%

CC(=O)c1sc(NC(=O)c2ccco2)nc1-c1ccccc1
inactive: growth inhibition [1] -6.58% | growth inhibition [2] 6.05% | viability increase [3] -1.39% | viability [4] 103% | viability [5] 87.7% | inhibition [6] 1.87% | RAM network inhibition [7] 1.69%

O=C(c1cc(-c2ccccc2)nc2ccccc12)N1CCOCC1
inactive: growth inhibition [1] -4.54% | growth inhibition [2] -9.07% | viability increase [3] -3.82% | viability [4] 102% | viability [5] 90.8% | inhibition [6] -0.135% | RAM network inhibition [7] 1.87%

COc1cccc(-n2nnc3c(=O)n(Cc4cccc(C)c4)cnc32)c1
inactive: growth inhibition [1] -8.22% | growth inhibition [2] -5.66% | viability increase [3] 0.31% | viability [4] 104% | viability [5] 89.7% | inhibition [6] 0.335% | RAM network inhibition [7] 5.49%

O=C(Cn1cnc2c(cnn2-c2ccc(Cl)cc2)c1=O)NC1CCCCC1
inactive: growth inhibition [1] -1.74% | growth inhibition [2] 6.22% | viability increase [3] -3.89% | viability [4] 91.3% | viability [5] 91.7% | inhibition [6] 3.79% | RAM network inhibition [7] 2.4%

Cc1ccc(C2CC(c3ccccc3)n3ncnc3N2)cc1 (configuration not stated)
inactive: growth inhibition [1] 1.32% | growth inhibition [2] 6.08% | viability increase [3] 1.68% | viability [4] 99.9% | viability [5] 98.8% | inhibition [6] 0.06% | RAM network inhibition [7] 1.8%

Brc1ccc(-c2nnc3sc(CNC4CCCC4)cn23)cc1
inactive: growth inhibition [1] 0.69% | growth inhibition [2] 24.3% | viability increase [3] 0.19% | viability [4] 106% | viability [5] 107% | inhibition [6] 1.58% | RAM network inhibition [7] 2.6%

CCOC(=O)C1=C(C)NC(=O)CC1c1cc2c(cc1Br)OCO2 (configuration not stated)
inactive: growth inhibition [1] 1.83% | growth inhibition [2] -5.8% | viability increase [3] -4.4% | viability [4] 96.6% | viability [5] 90.6% | inhibition [6] 1.44% | RAM network inhibition [7] 6.81%

Cn1c(=O)c2c(nc(SCCN3CCOCC3)n2Cc2ccccc2Cl)n(C)c1=O
inactive: growth inhibition [1] -14.9% | growth inhibition [2] 1.19% | viability increase [3] -5.35% | viability [4] 91.8% | viability [5] 94.9% | inhibition [6] 0.27% | RAM network inhibition [7] 5%

COc1ccc(CN(C)C2CCCCC2)cc1
inactive: growth inhibition [1] -16.4% | growth inhibition [2] -4.68% | viability increase [3] 0.58% | viability [4] 95.9% | viability [5] 99% | inhibition [6] 1.12% | RAM network inhibition [7] 4.95%

O=C(Nc1ccccc1)C1CC(=O)N(C2CCCCC2)C1 (configuration not stated)
inactive: growth inhibition [1] -8.56% | growth inhibition [2] 7.07% | viability increase [3] 1.42% | viability [4] 105% | viability [5] 101% | inhibition [6] 1.58% | RAM network inhibition [7] 3.42%

Cn1nc(-c2ccc(Cl)cc2)c2cc(C(=O)NCC3CCCO3)sc21 (configuration not stated)
inactive: growth inhibition [1] 1.54% | growth inhibition [2] 17.7% | viability increase [3] -5.84% | viability [4] 65.9% | viability [5] 60.2% | inhibition [6] -0.13% | RAM network inhibition [7] -2.54%

COc1ccc(C)cc1S(=O)(=O)NC1CCCCC1
inactive: growth inhibition [1] -9.02% | growth inhibition [2] -4.09% | viability increase [3] -0.23% | viability [4] 101% | viability [5] 101% | inhibition [6] 0.525% | RAM network inhibition [7] 6.79%

CCCC(=N)C1=C(O)CC(CC(C)SCC)CC1=O (configuration not stated)
inactive: growth inhibition [1] -5.42% | growth inhibition [2] 5.29% | viability increase [3] -1.06% | viability [4] 97.5% | viability [5] 103% | inhibition [6] 0.49% | RAM network inhibition [7] -1.1%

Cc1ccc(-c2cc(C(F)(F)F)n3ncc(C(=O)NCc4ccco4)c3n2)cc1
inactive: growth inhibition [1] -5.88% | growth inhibition [2] -12.6% | viability increase [3] -5.85% | viability [4] 74% | viability [5] 75.4% | inhibition [6] 2.67% | RAM network inhibition [7] 3.41%

c1ccc(OCCSc2ncnc3nc[nH]c23)cc1
inactive: growth inhibition [1] 3.62% | growth inhibition [2] 15.4% | viability increase [3] -0.26% | viability [4] 93.3% | viability [5] 87.4% | inhibition [6] 1.73% | RAM network inhibition [7] 3.23%

CCOc1ccc(OCC)c(NS(=O)(=O)c2cccc3nsnc23)c1
inactive: growth inhibition [1] -13.8% | growth inhibition [2] -21.1% | viability increase [3] -2.5% | viability [4] 88.8% | viability [5] 98% | inhibition [6] 2.63% | RAM network inhibition [7] 3.41%

CCCCNc1ncnc2c1cnn2-c1ccc(Cl)cc1
inactive: growth inhibition [1] -7.84% | growth inhibition [2] -18.1% | viability increase [3] -6.6% | inhibition [6] 0.835% | RAM network inhibition [7] 5.62%
active: viability [4] 17.3% | viability [5] 20.4%

COC(=O)C1=CN(CC2CCCO2)C=C(C(=O)OC)C1c1ccsc1 (configuration not stated)
inactive: growth inhibition [1] -22.4% | growth inhibition [2] -3.27% | viability increase [3] -4.97% | viability [4] 92.1% | viability [5] 97.5% | inhibition [6] 0.125% | RAM network inhibition [7] 4.53%

N#Cc1ccc(NC(=O)Nc2ccc(Cl)cc2)cc1
inactive: growth inhibition [1] 3.13% | growth inhibition [2] -4.69% | viability increase [3] -7.91% | inhibition [6] 1.34% | RAM network inhibition [7] 1.44%
active: viability [4] 6.71% | viability [5] 7.35%

COc1ccccc1NC(=O)CSc1nnc(Cn2c(=O)sc3ccccc32)n1C
inactive: growth inhibition [1] -3.61% | growth inhibition [2] 5.22% | viability increase [3] -4.11% | viability [4] 100% | viability [5] 87.9% | inhibition [6] 2.21% | RAM network inhibition [7] 4.37%

O=C(NCCc1csc(-c2cccnc2)n1)c1ccc(Br)o1
inactive: growth inhibition [1] 1.56% | growth inhibition [2] 10.1% | viability increase [3] -2.6% | viability [4] 107% | viability [5] 97.3% | inhibition [6] 0% | RAM network inhibition [7] 2.18%

CCCCN(CC)CCNc1c(NC2CCN(C(=O)OCC)CC2)c(=O)c1=O
inactive: growth inhibition [1] 2.35% | growth inhibition [2] 5.98% | viability increase [3] -0.12% | viability [4] 100% | viability [5] 95% | inhibition [6] 0.09% | RAM network inhibition [7] 3.37%

Cc1cccc(CC(=O)Nc2cc(=O)n(C)c(=O)n2C)c1
inactive: growth inhibition [1] -3.74% | growth inhibition [2] -4.44% | viability increase [3] -1.1% | viability [4] 100% | viability [5] 97.4% | inhibition [6] 1.84% | RAM network inhibition [7] 0.48%

CCCc1cc(C(=O)Nc2cccc(Cl)c2)no1
inactive: growth inhibition [1] -7.36% | growth inhibition [2] -1.01% | viability increase [3] 0.77% | viability [4] 102% | viability [5] 97.7% | inhibition [6] 1.44% | RAM network inhibition [7] -1.31%

O=C(CSc1nnc(Cc2cc(=O)[nH]c(=O)[nH]2)n1-c1ccc(F)cc1)NC1CCCC1
inactive: growth inhibition [1] -14.8% | growth inhibition [2] -7.13% | viability increase [3] -1.18% | viability [4] 105% | viability [5] 102% | inhibition [6] 0.96% | RAM network inhibition [7] 6.6%

COC(=O)c1cc(NC2c3ccccc3C(=O)N2c2cccnc2)cc(C(=O)OC)c1 (configuration not stated)
inactive: growth inhibition [1] -10.2% | growth inhibition [2] 0.875% | viability increase [3] -4.6% | viability [4] 90.6% | viability [5] 91.4% | inhibition [6] 1.27% | RAM network inhibition [7] 6.35%

Cc1ccc(N)c(C(O)(C(F)(F)F)C(F)(F)F)c1
inactive: growth inhibition [1] -4.98% | growth inhibition [2] -2.67% | viability increase [3] 2.71% | viability [4] 105% | viability [5] 99.6% | inhibition [6] -0.695% | RAM network inhibition [7] 2.27%

Cc1ccc(C)c2[nH]c(=O)c(CCNC(=O)C(C)C)cc12
inactive: growth inhibition [1] -14.5% | growth inhibition [2] -18.6% | viability increase [3] -0.31% | viability [4] 102% | viability [5] 104% | inhibition [6] 1.83% | RAM network inhibition [7] 2.82%

COC(=O)C(C)Sc1nnc(Cc2cc(=O)[nH]c(=O)[nH]2)n1-c1ccc(Cl)cc1 (configuration not stated)
inactive: growth inhibition [1] -13.7% | growth inhibition [2] -7.63% | viability increase [3] -1.15% | viability [4] 104% | viability [5] 95.6% | inhibition [6] 1.97% | RAM network inhibition [7] 1%

COc1ccc(C(=O)CCC(=O)N2CCN(c3ccc(N4CCOCC4)nn3)CC2)cc1
inactive: growth inhibition [1] 4.94% | growth inhibition [2] -0.495% | viability increase [3] -2.69% | viability [4] 102% | viability [5] 93.8% | inhibition [6] 1.65% | RAM network inhibition [7] 2.53%

CCc1cccc(NC(=O)CS(=O)Cc2nc(-c3ccc(C)cc3)oc2C)c1 (configuration not stated)
inactive: growth inhibition [1] 9.24% | growth inhibition [2] 24.4% | viability increase [3] -1.87% | viability [4] 96.1% | viability [5] 87.1% | inhibition [6] 1.46% | RAM network inhibition [7] 3.37%

O=C(Nc1ccc(OC(F)(F)F)cc1)c1cnc2n(c1=O)CCS2
inactive: growth inhibition [1] -14.9% | growth inhibition [2] -1.33% | viability increase [3] 2.36% | viability [4] 89.9% | viability [5] 79.1% | inhibition [6] 3.13% | RAM network inhibition [7] 4.63%

CCOC(=O)N1CCN(C(=O)Cc2ccc(Cl)cc2)CC1
inactive: growth inhibition [1] 3.9% | growth inhibition [2] -5.01% | viability increase [3] -1.27% | viability [4] 99.2% | viability [5] 95.3% | inhibition [6] 2.03% | RAM network inhibition [7] 6.67%

CC1CCN(C(=O)c2ccc(NC(=O)C3CCCO3)cc2)CC1 (configuration not stated)
inactive: growth inhibition [1] -31.4% | growth inhibition [2] -18.3% | viability increase [3] -0.41% | viability [4] 96.4% | viability [5] 94.3% | inhibition [6] 1.26% | RAM network inhibition [7] 3.59%

CCOC(=O)c1ccccc1Nc1cc(C)nc2nc(C)nn12
inactive: growth inhibition [1] -4.38% | growth inhibition [2] 9.16% | viability increase [3] -5.14% | viability [4] 97.6% | viability [5] 93% | inhibition [6] 1.52% | RAM network inhibition [7] 1.2%
